These results are taken from ChEMBL document CHEMBL1154922, “Rapid P1 SAR of brain penetrant tertiary carbinamine derived BACE inhibitors” (Bioorg Med Chem Lett, 2010).

Molecules are shown by their SMILES. The source made the active and inactive calls. The calls are words filed in the database; no cut-off is given here.

The target of data set [1] is Beta-secretase 1 (Homo sapiens) (UniProt P56817). Description: Inhibition of BACE1 at pH 6.5. In short, it runs like this: (§1)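 Enzymatic BACE-1 inhibition assay run at the pH given in each line. Potency is reported as the inflection point (IP), in nM.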
For data set [2] the target is unchanged. Description: Inhibition of BACE1-mediated production of secreted beta-secretase amino terminal fragment. In short, it runs like this:
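Cell-based sAPP_NF assay: cells express APP carrying the NF mutation, and secreted sAPP is the read-out. IC50 is given as mean ± deviation.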

For data set [3], the system named is Rhesus monkey. Description: Reduction in CSF amyloid beta42 level in cisterna magna ported Rhesus monkey at 15 mg/kg, po co-administered with CYP inhibitor ritonavir 10 mg/kg, po measured after 4 hrs by sandwich ELISA. The note with it: Macaca mulatta.
The target of data set [4] is Beta-secretase 1 (Homo sapiens) (UniProt P56817). Description: Inhibition of BACE1 at pH 4.5. In short, it runs like this: as §1
For data set [5], the system named is Rhesus monkey. Description: Reduction in CSF amyloid beta40 level in cisterna magna ported Rhesus monkey at 15 mg/kg, po co-administered with CYP inhibitor ritonavir 10 mg/kg, po measured after 24 hrs by sandwich ELISA. Type of data set: functional, organism-based. To be noted: Macaca mulatta.
A further data set is filed under the species Mus musculus. Description: Inhibition of mouse P-glycoprotein assessed as PGP ratio.
A short description of data set [6]: Plasma concentration in Rhesus monkey at 15 mg/kg, po co-administered with CYP inhibitor ritonavir 10 mg/kg, po after 24 hrs. Type of data set: ADME, organism-based, Macaca mulatta. The gist of the method: (§2)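 In a satellite PK experiment, rhesus monkeys (n = 3) received the test article at the stated dose together with 10 mpk ritonavir. Plasma levels (µM) were measured at 4 h and 24 h and averaged with standard deviations. Values below the limit of quantitation are marked BLQ.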

For data set [7], the system named is Rhesus monkey. Description: Reduction in CSF soluble APPbeta level in cisterna magna ported Rhesus monkey at 15 mg/kg, po co-administered with CYP inhibitor ritonavir 10 mg/kg, po measured after 4 hrs by sandwich ELISA. To be noted: Macaca mulatta. Background: ELISA stands for enzyme-linked immunosorbent assay.
Data set [8] can be described thus: Ratio of drug level in brain to plasma in transgenic mouse at 30 mg/kg, ip. The note with it: brain and plasma.
Data set [9] has as its system Rhesus monkey. Description: Reduction in CSF amyloid beta40 level in cisterna magna ported Rhesus monkey at 15 mg/kg, po co-administered with CYP inhibitor ritonavir 10 mg/kg, po measured after 4 hrs by sandwich ELISA. To be noted: Macaca mulatta. Type of data set: functional, organism-based.
In data set [10] the target is ATP-dependent translocase ABCB1 (Homo sapiens, UniProt P08183). Description: Inhibition of human P-glycoprotein assessed as PGP ratio.
A short description of data set [11]: Partition coefficient, log P of the compound. Type of data set: physicochemical. The note with it: octanol/water.
Data set [12] is described as follows: Plasma concentration in Rhesus monkey at 15 mg/kg, po co-administered with CYP inhibitor ritonavir 10 mg/kg, po after 4 hrs. Type of data set: ADME, organism-based, Macaca mulatta. The gist of the method:
as §2

The subject of data set [13] is Rhesus monkey. Description: Plasma concentration in Rhesus monkey at 5 mg/kg, po co-administered with CYP inhibitor ritonavir 10 mg/kg, po after 24 hrs. Type of data set: ADME, organism-based, Macaca mulatta. The note with it: in vivo, BLD = below limit of detection. The gist of the method:
as §2

In data set [14] the test system is Rhesus monkey. Description: Reduction in CSF soluble APPbeta level in cisterna magna ported Rhesus monkey at 15 mg/kg, po co-administered with CYP inhibitor ritonavir 10 mg/kg, po measured after 4 hrs by sandwich ELISA. Type of data set: functional, organism-based. To be noted: Macaca mulatta.
For data set [15], the system named is Rhesus monkey. Description: Reduction in CSF amyloid beta42 level in cisterna magna ported Rhesus monkey at 15 mg/kg, po co-administered with CYP inhibitor ritonavir 10 mg/kg, po measured after 4 hrs by sandwich ELISA. Type of data set: functional, organism-based. The note with it: Macaca mulatta.
Data set [16] concerns Rhesus monkey. Description: Reduction in CSF amyloid beta40 level in cisterna magna ported Rhesus monkey at 5 mg/kg, po co-administered with CYP inhibitor ritonavir 10 mg/kg, po measured after 4 hrs by sandwich ELISA. The note with it: Macaca mulatta. Type of data set: functional, organism-based.
The nature of data set [17]: Plasma concentration in Rhesus monkey at 5 mg/kg, po co-administered with CYP inhibitor ritonavir 10 mg/kg, po after 4 hrs. Type of data set: ADME, organism-based, Macaca mulatta. In short, it runs like this:
as §2

In general, Kp refers to tissue or fluid exposure divided by exposure in the circulation. By logP is commonly meant a log measure of how a compound divides between an organic and an aqueous phase.

Sequence of Beta-secretase 1 (Homo sapiens) (P56817 whole entry, the tested form may be a part): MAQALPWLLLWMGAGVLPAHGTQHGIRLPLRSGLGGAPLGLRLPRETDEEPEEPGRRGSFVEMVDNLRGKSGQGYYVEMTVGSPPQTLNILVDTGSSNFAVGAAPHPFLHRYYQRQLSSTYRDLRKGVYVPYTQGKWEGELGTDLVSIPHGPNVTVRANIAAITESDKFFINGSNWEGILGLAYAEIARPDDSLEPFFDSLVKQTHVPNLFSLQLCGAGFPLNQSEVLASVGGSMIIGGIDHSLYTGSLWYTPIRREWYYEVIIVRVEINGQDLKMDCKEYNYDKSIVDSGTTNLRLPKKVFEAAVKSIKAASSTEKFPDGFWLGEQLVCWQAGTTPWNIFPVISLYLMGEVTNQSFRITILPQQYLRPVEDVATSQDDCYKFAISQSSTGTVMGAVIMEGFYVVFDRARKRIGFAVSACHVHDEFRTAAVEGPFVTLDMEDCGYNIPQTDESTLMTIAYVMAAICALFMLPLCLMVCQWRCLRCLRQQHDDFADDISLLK
Sequence of ATP-dependent translocase ABCB1 (P08183 whole entry): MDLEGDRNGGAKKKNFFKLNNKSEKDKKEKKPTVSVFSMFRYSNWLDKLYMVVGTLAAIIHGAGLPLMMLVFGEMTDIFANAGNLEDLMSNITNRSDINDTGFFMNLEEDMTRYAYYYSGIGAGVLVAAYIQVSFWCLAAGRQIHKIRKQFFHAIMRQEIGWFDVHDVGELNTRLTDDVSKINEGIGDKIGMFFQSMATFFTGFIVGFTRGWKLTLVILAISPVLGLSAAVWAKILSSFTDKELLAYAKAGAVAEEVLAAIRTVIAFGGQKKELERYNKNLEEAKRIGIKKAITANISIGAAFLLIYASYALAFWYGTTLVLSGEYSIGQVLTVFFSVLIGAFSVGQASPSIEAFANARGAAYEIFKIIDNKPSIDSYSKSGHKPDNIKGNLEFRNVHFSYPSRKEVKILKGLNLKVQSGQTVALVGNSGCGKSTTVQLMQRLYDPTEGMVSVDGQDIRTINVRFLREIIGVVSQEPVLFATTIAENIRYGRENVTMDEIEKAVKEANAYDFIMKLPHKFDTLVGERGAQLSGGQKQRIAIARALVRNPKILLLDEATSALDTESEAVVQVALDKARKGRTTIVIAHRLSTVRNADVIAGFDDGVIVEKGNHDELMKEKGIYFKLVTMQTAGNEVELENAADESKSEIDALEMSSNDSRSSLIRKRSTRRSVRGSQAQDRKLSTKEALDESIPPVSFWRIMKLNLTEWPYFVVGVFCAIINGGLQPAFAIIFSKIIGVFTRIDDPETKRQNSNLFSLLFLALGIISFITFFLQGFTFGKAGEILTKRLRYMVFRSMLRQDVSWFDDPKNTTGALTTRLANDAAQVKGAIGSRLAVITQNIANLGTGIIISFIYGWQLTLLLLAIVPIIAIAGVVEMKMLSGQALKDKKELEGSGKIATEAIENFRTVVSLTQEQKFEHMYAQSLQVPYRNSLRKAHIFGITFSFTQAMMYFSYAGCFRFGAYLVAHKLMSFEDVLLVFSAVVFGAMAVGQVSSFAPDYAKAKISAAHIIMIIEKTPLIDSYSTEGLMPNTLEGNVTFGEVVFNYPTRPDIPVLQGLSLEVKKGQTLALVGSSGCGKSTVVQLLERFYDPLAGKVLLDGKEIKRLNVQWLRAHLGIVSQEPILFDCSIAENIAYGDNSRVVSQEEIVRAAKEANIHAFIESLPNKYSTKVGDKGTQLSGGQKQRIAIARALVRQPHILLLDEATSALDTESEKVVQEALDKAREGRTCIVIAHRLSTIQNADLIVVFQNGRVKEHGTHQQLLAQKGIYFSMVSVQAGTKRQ

As for `COCCN(C[C@H]1C[C@@H]1C)c1cc(-c2nnc([C@](C)(N)Cc3cccc(Cl)c3)o2)c(Cl)c(N(C)S(C)(=O)=O)n1`, the IP is 65 nM in data set [1] and 4320 nM in data set [2].

Turning to `COCCN(C[C@H]1C[C@@H]1C)c1cc(-c2nnc([C@](C)(N)Cc3ccco3)o2)c(Cl)c(N(C)S(C)(=O)=O)n1`, the IP in data set [1] was 375 nM; in [2] it was 3190 nM.

In [1], `COCCN(C[C@H]1C[C@@H]1C)c1cc(-c2nnc([C@](C)(N)Cc3ccc(OC)nc3)o2)c(Cl)c(N(C)S(C)(=O)=O)n1` returned an IP of 1400 nM.

`COCCN(C[C@H]1C[C@@H]1C)c1cc(-c2nnc([C@](C)(N)Cc3cccc(F)c3)o2)c(Cl)c(N(C)S(C)(=O)=O)n1`: the IP in [1] worked out at 17 nM; in [2] it was 304 nM.

With `COCCN(C[C@H]1C[C@@H]1C)c1cc(-c2nnc([C@](C)(N)Cc3ccccc3)o2)c(Cl)c(N(C)S(C)(=O)=O)n1`, the result in the data set on Rhesus monkey [3], with Rhesus monkey [5], in the data set on Rhesus monkey [7] and in the data set with Rhesus monkey [9] was Active. Also, the IP in [1] worked out at 5 nM; in [2], 46 nM; in [4], 0.4 nM. The Ratio turned out to be 2.3 in the data set filed under Mus musculus and 1.9 in data set [10]. In addition, in [6], the concentration at 24 h was 100 nM. Also, in data set [8], the Kp stood at 9. The logP in [11] was > 3.2. Also, in data set [12], the concentration at 4 h is 3360 nM.

With `COCCN(C[C@H]1C[C@@H]1C)c1cc(-c2nnc([C@](C)(N)Cc3ccccc3F)o2)c(Cl)c(N(C)S(C)(=O)=O)n1`, the IP was determined as 15 nM in data set [1] and 195 nM in data set [2].

For `COCCN(C[C@H]1C[C@@H]1C)c1cc(-c2nnc([C@](C)(N)Cc3ccccc3OC)o2)c(Cl)c(N(C)S(C)(=O)=O)n1`, the IP in [1] is 3500 nM.

In the case of `COCCN(C[C@H]1C[C@@H]1C)c1cc(-c2nnc([C@](C)(N)Cc3ccccc3Cl)o2)c(Cl)c(N(C)S(C)(=O)=O)n1`, the results for the IP in data set [1] and in [2] were 340 nM and > 6700 nM, respectively.

For `COCCN(C[C@H]1C[C@@H]1C)c1cc(-c2nnc([C@](C)(N)Cc3ccc(OC)cc3)o2)c(Cl)c(N(C)S(C)(=O)=O)n1`, the results for the IP in [1] and in data set [2] were 180 nM and 4300 nM, respectively.

As for `CCCC[C@@](C)(N)c1nnc(-c2cc(N(CCOC)C[C@H]3C[C@@H]3C)nc(N(C)S(C)(=O)=O)c2Cl)o1`, the IP is 1300 nM in data set [1] and > 2200 nM in [2].

In the case of `COCCN(C[C@H]1C[C@@H]1C)c1cc(-c2nnc([C@](C)(N)Cc3ccc(Br)cc3Br)o2)c(Cl)c(N(C)S(C)(=O)=O)n1`, the IP in data set [1] was > 600000 nM.

In the case of `COCCN(C[C@H]1C[C@@H]1C)c1cc(-c2nnc([C@](C)(N)Cc3ccc(Cl)cc3)o2)c(Cl)c(N(C)S(C)(=O)=O)n1`, the IP in [1] was 4 nM; in data set [2] it was 320 nM.

For the molecule `COCCN(C[C@H]1C[C@@H]1C)c1cc(-c2nnc([C@](C)(N)Cc3ccoc3)o2)c(Cl)c(N(C)S(C)(=O)=O)n1`, the results for the IP in data set [1] and in data set [2] were 142 nM and 1930 nM, respectively.

Take `COCCN(C[C@H]1C[C@@H]1C)c1cc(-c2nnc([C@](C)(N)Cc3ncco3)o2)c(Cl)c(N(C)S(C)(=O)=O)n1`: the IP in data set [1] is 49000 nM.

For the molecule `COCCN(C[C@H]1C[C@@H]1C)c1cc(-c2nnc([C@](C)(N)Cc3ccc4c(c3)OCO4)o2)c(Cl)c(N(C)S(C)(=O)=O)n1`, the IP in [1] is 119 nM; in data set [2], 1100 nM.

In the case of `COCCN(C[C@H]1C[C@@H]1C)c1cc(-c2nnc([C@](C)(N)Cc3ccnc(OC)c3)o2)c(Cl)c(N(C)S(C)(=O)=O)n1`, the IP in data set [1] was determined as 9900 nM.

As for `COCCN(C[C@H]1C[C@@H]1C)c1cc(-c2nnc([C@](C)(N)Cc3ccc(F)cc3)o2)c(Cl)c(N(C)S(C)(=O)=O)n1`, the IP in data set [1] was 2 nM; in [2], 15 nM. For the same molecule, the Cp result with Rhesus monkey [13] is recorded as “BLD”. The values for the Ratio (in the data set listed under Mus musculus; in [10]) were 1.9 and 1.1, respectively. Moreover, the result in the data set with Rhesus monkey [14], with Rhesus monkey [15] and in the data set with Rhesus monkey [16] was Active. In addition, the concentration at 24 h in [6] came out at 30 nM. Further, the concentration at 4 h in data set [12] came to 2340 nM; in [17], 1310 nM.

Turning to `COCCN(C[C@H]1C[C@@H]1C)c1cc(-c2nnc([C@](C)(N)Cc3cccc(OC)c3)o2)c(Cl)c(N(C)S(C)(=O)=O)n1`, the IP in data set [1] came out at 1500 nM.

As to `COCCN(C[C@H]1C[C@@H]1C)c1cc(-c2nnc([C@](C)(N)Cc3cc(Br)c(F)cc3Br)o2)c(Cl)c(N(C)S(C)(=O)=O)n1`, the IP in data set [1] turned out to be 29000 nM.
